# Source: ChEMBL document CHEMBL4049388, “Facile and efficient access to Androsten-17-(1',3',4')-pyrazoles and Androst-17β-(1',3',4')-pyrazoles via Vilsmeier reagents, and their antiproliferative activity evaluation in vitro” (Eur J Med Chem, 2017)
# pIC50: −log10 of the molar value. Calls of active or inactive are those of the source. No cut-off for these calls is given here.
# Assays:
# HeLa [1] = assay: Induction of apoptosis in human HeLa cells assessed as gated cells at viable stage at 5 uM after 24 hrs by Annexin-V-FITC/propidium iodide staining based flow cytometry (reference value: 99.88%); format: functional
# Method in brief: (§1)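 Hela cells seeded at 10^6 per well and stabilized 24 h at 37 °C, 5% CO2. Then treated 24 h at 2.5, 5.0 or 7.5 μM, DMSO negative control. Cells washed in cold PBS, resuspended at 1×10^6 cells/mL in cold binding buffer, stained with annexin V-FITC then PI for 15 min in dark, analysed by flow cytometry.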
# HeLa [2] = assay: Induction of apoptosis in human HeLa cells assessed as total cells at necrotic stage at 2.5 uM after 24 hrs by Annexin-V-FITC/propidium iodide staining based flow cytometry (reference value: 0.05%); format: functional; method in brief: as §1
# A549 = assay: Cytotoxicity against human A549 cells after 72 hrs by SRB assay; format: functional, cell-based; details: A549, 72 h
# Method in brief: (§2)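 SRB assay on 293T, A549, Hela and MCF-7 cells, with cisplatin as reference control. IC50 calculated for each compound from triplicate assays.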
# HeLa [3] = assay: Induction of apoptosis in human HeLa cells assessed as total cells at late apoptotic stage at 7.5 uM after 24 hrs by Annexin-V-FITC/propidium iodide staining based flow cytometry (reference value: 0.03%); format: functional; method in brief: as §1
# HeLa [4] = assay: Induction of apoptosis in human HeLa cells assessed as total cells at late apoptotic stage at 2.5 uM after 24 hrs by Annexin-V-FITC/propidium iodide staining based flow cytometry (reference value: 0.03%); format: functional; method in brief: as §1
# HeLa [5] = assay: Cell cycle arrest in human HeLa cells assessed as accumulation at S phase at 7.5 uM after 24 hrs by propidium iodide staining based flow cytometry (reference value: 18.92%); format: functional
# HeLa [6] = assay: Induction of apoptosis in human HeLa cells assessed as gated cells at necrotic stage at 7.5 uM after 24 hrs by Annexin-V-FITC/propidium iodide staining based flow cytometry (reference value: 0.05%); format: functional; method in brief: as §1
# HeLa [7] = assay: Induction of apoptosis in human HeLa cells assessed as apoptotic body formation at 7.5 uM after 48 hrs by Hoechst 33342 staining based fluorescence microscopic method; format: functional, cell-based
# Method in brief: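 Hela cells seeded at 10^6 per well on cover slips and incubated 16 h. Then exposed 48 h at 2.5, 5.0 or 7.5 μM, DMSO negative control. Cells fixed in 4% paraformaldehyde for 15 min, washed in PBS, stained with Hoechst 33342 for 10 min. Nuclear morphology viewed by fluorescence microscopy, ex 350 nm / em 460 nm.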
# MCF7 = assay: Cytotoxicity against human MCF7 cells after 72 hrs by SRB assay; format: functional, cell-based; details: MCF7, 72 h; method in brief: as §2
# HeLa [8] = assay: Induction of apoptosis in human HeLa cells assessed as total cells at necrotic stage at 5 uM after 24 hrs by Annexin-V-FITC/propidium iodide staining based flow cytometry (reference value: 0.05%); format: functional; method in brief: as §1
# HeLa [9] = assay: Cell cycle arrest in human HeLa cells assessed as accumulation at S phase at 2.5 uM after 24 hrs by propidium iodide staining based flow cytometry (reference value: 18.92%); format: functional
# HeLa [10] = assay: Induction of apoptosis in human HeLa cells assessed as total cells at viable stage at 2.5 uM after 24 hrs by Annexin-V-FITC/propidium iodide staining based flow cytometry (reference value: 96.16%); format: functional; method in brief: as §1
# HeLa [11] = assay: Induction of apoptosis in human HeLa cells assessed as gated cells at early apoptotic stage at 5 uM after 24 hrs by Annexin-V-FITC/propidium iodide staining based flow cytometry (reference value: 0.04%); format: functional; method in brief: as §1
# HeLa [12] = assay: Induction of apoptosis in human HeLa cells assessed as gated cells at necrotic stage at 2.5 uM after 24 hrs by Annexin-V-FITC/propidium iodide staining based flow cytometry (reference value: 0.05%); format: functional; method in brief: as §1
# HeLa [13] = assay: Induction of apoptosis in human HeLa cells assessed as gated cells at late apoptotic stage at 2.5 uM after 24 hrs by Annexin-V-FITC/propidium iodide staining based flow cytometry (reference value: 0.03%); format: functional; method in brief: as §1
# HeLa [14] = assay: Cell cycle arrest in human HeLa cells assessed as accumulation at G1 phase at 7.5 uM after 24 hrs by propidium iodide staining based flow cytometry (reference value: 56.72%); format: functional
smiles,measurement,setting,value
CCNCc1cn(-c2ccccc2)nc1C1=CC[C@H]2[C@@H]3CC=C4C[C@@H](O)CC[C@]4(C)[C@H]3CC[C@]12C,Activity,HeLa [1],93.44%
same,Activity,HeLa [2],1.28%
same,pIC50,A549,5.13
same,Activity,HeLa [3],0.9%
same,Activity,HeLa [4],0.16%
same,Activity,HeLa [5],24.77%
same,Activity,HeLa [6],3.12%
same,Activity,HeLa [7],Active
same,pIC50,MCF7,5.60
same,Activity,HeLa [8],3.26%
same,Activity,HeLa [9],19.8%
same,Activity,HeLa [10],95.73%
same,Activity,HeLa [11],2.41%
same,Activity,HeLa [12],1.31%
same,Activity,HeLa [13],0.16%
same,Activity,HeLa [14],49.92%
